Measured values reported in ChEMBL document CHEMBL1131080, “Structure-based design and synthesis of high affinity tripeptide ligands of the Grb2-SH2 domain” (J Med Chem, 1998).

Columns and labels:
[1] = molecular target: T1, Growth factor receptor-bound protein 2 (Homo sapiens, UniProt P62993); assay: Inhibition of Grb2-SH2 domain binding to phospho-EGF receptor intracellular C-terminal domain; assay type: biochemical
Summary of the method: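 Phosphorylated MBP-EGFR C-terminal domain (residues 976–1210, expressed in E. coli) is immobilized on plates and incubated with GST/Grb2-SH2 in the presence of phosphopeptide or buffer. Bound SH2 is detected with rabbit anti-GST and HRP anti-rabbit antibody, using TMB substrate read at 655 nm. Inhibition is the % absorbance reduction versus no inhibitor; IC50 comes from nonlinear regression.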

[2] = molecular target: Tyrosine-protein kinase Lck (Homo sapiens, UniProt P06239); assay: Inhibition of p56lck SH2 domain binding to biotinylated phosphopeptide
Chain of Tyrosine-protein kinase Lck (P06239 whole entry, the tested form may be a part): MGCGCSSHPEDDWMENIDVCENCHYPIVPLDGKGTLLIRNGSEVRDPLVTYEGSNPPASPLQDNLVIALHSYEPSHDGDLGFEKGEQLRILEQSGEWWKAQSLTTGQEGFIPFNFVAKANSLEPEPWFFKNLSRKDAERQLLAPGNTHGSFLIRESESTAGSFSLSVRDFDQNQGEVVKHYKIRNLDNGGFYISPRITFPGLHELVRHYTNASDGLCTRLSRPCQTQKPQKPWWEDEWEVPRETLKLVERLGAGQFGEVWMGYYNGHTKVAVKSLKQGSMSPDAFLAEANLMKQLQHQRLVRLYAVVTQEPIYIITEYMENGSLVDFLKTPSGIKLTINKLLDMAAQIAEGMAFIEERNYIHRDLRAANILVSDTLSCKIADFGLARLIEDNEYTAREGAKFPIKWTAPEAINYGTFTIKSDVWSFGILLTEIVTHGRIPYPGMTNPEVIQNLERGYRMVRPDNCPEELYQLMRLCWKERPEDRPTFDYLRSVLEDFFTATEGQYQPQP
Summary of the method: (§1)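 Competition ELISA. Biotinylated phosphopeptide (10 ng/mL in 50 mM Tris, pH 7.5) is captured overnight at 4 °C on streptavidin-coated plates. Wells then receive GST-SH2 fusion (Grb2 3.2 ng/mL, Lck 3.2 ng/mL, p85 N-terminal 0.7 ng/mL) with varying unlabeled peptide or buffer, in TBS/0.1% Tween. Detection is rabbit anti-GST, then peroxidase anti-rabbit IgG with TMB. IC50 comes from nonlinear regression of % absorbance reduction.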

[3] = Inhibition of p85 SH2 domain binding to biotinylated phosphopeptide; summary of the method: as §1
[4] = molecular target: T1, Growth factor receptor-bound protein 2; assay: Inhibition of Grb2 SH2 domain binding to biotinylated phosphopeptide; summary of the method: as §1

T1 sequence (P62993 whole entry, the tested form may be a part): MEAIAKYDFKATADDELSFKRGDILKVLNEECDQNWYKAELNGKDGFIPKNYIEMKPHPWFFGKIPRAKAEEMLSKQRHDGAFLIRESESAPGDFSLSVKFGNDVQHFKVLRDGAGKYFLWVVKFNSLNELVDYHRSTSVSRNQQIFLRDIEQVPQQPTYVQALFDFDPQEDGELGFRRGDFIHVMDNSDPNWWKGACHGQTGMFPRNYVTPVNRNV

Structure (SMILES) | IC50 [1] | IC50 [2] | IC50 [3] | IC50 [4]
CCCCC(CC)CNC(=O)C[C@H](NC(=O)[C@@H](NC(=O)[C@@H](N)Cc1ccc(OP(=O)(OC(C)=O)OC(C)=O)cc1)[C@@H](C)CC)C(=O)O (stereo not given in full) | 1600 nM |  |  | 
CC[C@H](C)[C@H](NC(=O)[C@@H](N)Cc1ccc(OP(=O)(OC(C)=O)OC(C)=O)cc1)C(=O)N[C@@H](CC(=O)NCCCc1cccc2ccccc12)C(=O)O | 330 nM | > 10000 nM | > 10000 nM | 580 nM
CC[C@H](C)[C@H](NC(=O)[C@@H](N)Cc1ccc(OP(=O)(OC(C)=O)OC(C)=O)cc1)C(=O)N[C@@H](CC(=O)NCC(C)C)C(=O)O | 3200 nM |  |  | 
CC[C@H](C)[C@H](NC(=O)[C@@H](N)Cc1ccc(OP(=O)(OC(C)=O)OC(C)=O)cc1)C(=O)N[C@@H](CC(=O)NCCC(C)C)C(=O)O | 3100 nM |  |  | 
CC[C@H](C)[C@H](NC(=O)[C@@H](N)Cc1ccc(OP(=O)(OC(C)=O)OC(C)=O)cc1)C(=O)N[C@@H](CC(=O)NCCCc1ccccc1)C(=O)O | 2300 nM |  |  | 
CC[C@H](C)[C@H](NC(=O)[C@@H](N)Cc1ccc(OP(=O)(OC(C)=O)OC(C)=O)cc1)C(=O)N[C@@H](CC(=O)NCCCc1ccc(Cl)cc1Cl)C(=O)O | 1500 nM |  |  | 
CC[C@H](C)[C@H](NC(=O)[C@@H](N)Cc1ccc(OP(=O)(OC(C)=O)OC(C)=O)cc1)C(=O)N[C@@H](CC(N)=O)C(=O)O | 8900 nM |  |  | 
